Tests used:
Mus musculus [1] = experiment: Antinociceptive activity in CD1 mouse assessed as increase in thermal-stimulus induced paw withdrawal latency at 3 mg/kg, sc measured after 45 mins by hot plate method relative to control; format: functional
How it was run: (§1)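 Male CD1 mice (20–25 g), groups of 8, scored blind. After 5 min on a room-temperature plate, mice are placed on a 52 °C hotplate. Latency is the time to licking of fore- or hindpaws or flicking of hindpaws, with a 30 s cut-off. Two consecutive stable baseline latencies are taken, then latency is read 30 and 45 min after s.c. injection. % effect = (post − pre)/pre × 100.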

Mus musculus [2] = experiment: Antinociceptive activity in wild-type C57Bl/6J mouse assessed as increase in thermal-stimulus induced paw withdrawal latency at 60 mg/kg, sc measured after 30 mins by hot plate method relative to control; format: functional
How it was run: (§2)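 TREK-1−/− and wild-type C57Bl/6J littermates came from heterozygous crosses, n=7. Dose was 60 mg/kg s.c. The 52 °C hotplate measured paw-lick latency, 30 s cut-off, with baseline from two stable pre-dose latencies.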

Mus musculus [3] = experiment: Antinociceptive activity in TREK1 deficient C57Bl/6J mouse assessed as increase in thermal-stimulus induced paw withdrawal latency at 60 mg/kg, sc measured after 45 mins by hot plate method relative to control; format: functional; how it was run: as §2
Mus musculus [4] = experiment: Antinociceptive activity in TREK1 deficient C57Bl/6J mouse assessed as increase in thermal-stimulus induced paw withdrawal latency at 60 mg/kg, sc measured after 30 mins by hot plate method relative to control; format: functional; how it was run: as §2
Mus musculus [5] = experiment: Antinociceptive activity in wild-type C57Bl/6J mouse assessed as increase in thermal-stimulus induced paw withdrawal latency at 60 mg/kg, sc measured after 45 mins by hot plate method relative to control; format: functional; how it was run: as §2
Mus musculus [6] = experiment: In vivo activation of TREK1 in C57Bl/6J mouse assessed as increase in thermal-stimulus induced paw withdrawal latency at 60 mg/kg, sc measured after 30 mins by hot plate method relative to control; format: functional; how it was run: as §2
Mus musculus [7] = experiment: In vivo activation of TREK1 in C57Bl/6J mouse assessed as increase in thermal-stimulus induced paw withdrawal latency at 60 mg/kg, sc measured after 45 mins by hot plate method relative to control; format: functional; how it was run: as §2
Mus musculus [8] = experiment: Antinociceptive activity in CD1 mouse assessed as increase in thermal-stimulus induced paw withdrawal latency at 3 mg/kg, sc measured after 30 mins by hot plate method relative to control; format: functional; how it was run: as §1
Mus musculus [9] = experiment: Antinociceptive activity in CD1 mouse assessed as increase in thermal-stimulus induced paw withdrawal latency at 60 mg/kg, sc measured after 45 mins by hot plate method relative to control; format: functional
How it was run: (§3)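 Male CD1 mice (20-25 g), n=8 per group, given 60 mg/kg s.c. After 5 min acclimatization on a plate at room temperature, mice were placed on a 52 °C hotplate. Latency to forepaw or hindpaw licking or hindpaw flicking was recorded, with a 30 s cut-off. Latency was taken after two consecutive stable baselines, then 30 and 45 min post-dose. Effect = (postdrug − predrug latency)/predrug latency ×100.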

[10] = target: T1, Potassium channel subfamily K member 2 (Homo sapiens) (UniProt O95069); experiment: Agonist activity at human TREK1 expressed in HEK293 cells assessed as increase in K+ current at 10 uM measured at +60 mV by whole-cell patch clamp method relative to control; format: cell-based
T1 sequence (whole entry): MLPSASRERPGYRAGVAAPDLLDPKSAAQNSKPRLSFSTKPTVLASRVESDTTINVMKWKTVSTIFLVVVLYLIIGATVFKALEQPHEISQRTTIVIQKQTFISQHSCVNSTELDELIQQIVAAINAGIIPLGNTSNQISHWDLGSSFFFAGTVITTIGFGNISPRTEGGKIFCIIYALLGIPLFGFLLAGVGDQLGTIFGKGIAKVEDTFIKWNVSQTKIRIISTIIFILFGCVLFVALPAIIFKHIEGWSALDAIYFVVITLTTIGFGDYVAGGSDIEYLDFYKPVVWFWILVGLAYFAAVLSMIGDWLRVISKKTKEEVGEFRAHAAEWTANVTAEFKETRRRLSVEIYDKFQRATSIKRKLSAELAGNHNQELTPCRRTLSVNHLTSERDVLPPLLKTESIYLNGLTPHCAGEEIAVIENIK
How it was run: (§4)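 Human TREK-1 (kcnk2) in pIRES2-eGFP was stably expressed in HEK-293 cells under G418 selection, and cells were used 4–48 h after plating. Bath (mM): 140 NaCl, 10 TEA-Cl, 5 KCl, 3 MgCl2, 1 CaCl2, 10 HEPES, pH 7.4. Pipette (mM): 155 KCl, 3 MgCl2, 5 EGTA, 10 HEPES, pH 7.2. Holding was −80 mV, with a step to −100 mV then a 400 ms ramp to +60 mV every 5 s. Read-out was the ratio Imax/I0 taken from I/V curves. Stocks were 20 mM in DMSO.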

Mus musculus [11] = experiment: Antinociceptive activity in CD1 mouse assessed as inhibition of acetic acid-induced writhes at 10 mg/kg, sc pretreated for 15 mins followed by acetic acid challenge measured within 20 mins relative to control; format: functional
How it was run: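 Male CD1 mice (20-25 g), n=8 per group, dosed at 10 mg/kg s.c. or with vehicle (5% Tween 80 in 0.9% saline). Dosing was 15 min before i.p. 0.6% acetic acid (10 mL/kg). Abdominal writhes were counted for 20 min. Effect = (mean control writhes − mean test writhes)/mean control writhes ×100.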

[12] = Half life in rat liver microsomes at 40 mM in presence of NADPH-cofactor by HPLC analysis; format: ADME, microsome
Mus musculus [13] = experiment: Antinociceptive activity in CD1 mouse assessed as increase in thermal-stimulus induced paw withdrawal latency at 60 mg/kg, sc measured after 30 mins by hot plate method relative to control; format: functional; how it was run: as §3
Liver = experiment: Drug metabolism in rat liver microsomes assessed as (E)-2-cyano-3-(1H-indol-2-yl)acrylic acid formation at 40 mM in presence of NADPH-cofactor measured after 24 hrs by HPLC analysis; format: ADME, microsome; details: 40000 µM
How it was run: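 Incubation mix: rat liver microsomes (20 mg/mL stock), phosphate buffer pH 7.4 and NADPH (40 mM stock). Drug was added from a 40 mM DMSO stock. Samples were vortexed and incubated at 37 °C with stirring.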

[14] = target: T1, Potassium channel subfamily K member 2 (Homo sapiens); experiment: Agonist activity at human TREK1 expressed in HEK293 cells assessed as increase in K+ current at 20 uM measured at +60 mV by whole-cell patch clamp method relative to control; format: cell-based; how it was run: as §4
[15] = target: Potassium channel subfamily K member 9 (Homo sapiens) (UniProt Q9NPC2); experiment: Agonist activity at TASK3 (unknown origin) expressed in HEK293 cells assessed as increase in K+ current at 20 uM measured at +60 mV by whole-cell patch clamp method relative to control; format: cell-based
Sequence of Potassium channel subfamily K member 9 (Homo sapiens) (Q9NPC2 whole entry): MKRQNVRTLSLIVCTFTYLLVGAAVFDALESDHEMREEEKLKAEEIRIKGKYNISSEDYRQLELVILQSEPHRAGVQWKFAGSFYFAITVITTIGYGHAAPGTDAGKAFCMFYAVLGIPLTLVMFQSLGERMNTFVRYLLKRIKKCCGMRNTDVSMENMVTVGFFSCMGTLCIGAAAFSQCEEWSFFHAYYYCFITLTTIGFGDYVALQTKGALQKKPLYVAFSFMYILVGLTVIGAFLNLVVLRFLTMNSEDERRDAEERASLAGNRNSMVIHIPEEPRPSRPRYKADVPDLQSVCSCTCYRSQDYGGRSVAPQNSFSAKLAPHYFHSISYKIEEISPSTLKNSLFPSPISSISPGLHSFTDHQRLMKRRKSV

[16] = target: T2, Potassium channel subfamily K member 4 (Homo sapiens) (UniProt Q9NYG8); experiment: Agonist activity at TRAAK (unknown origin) expressed in HEK293 cells assessed as increase in K+ current at 20 uM measured at +60 mV by whole-cell patch clamp method relative to control; format: cell-based
T2 sequence (whole entry): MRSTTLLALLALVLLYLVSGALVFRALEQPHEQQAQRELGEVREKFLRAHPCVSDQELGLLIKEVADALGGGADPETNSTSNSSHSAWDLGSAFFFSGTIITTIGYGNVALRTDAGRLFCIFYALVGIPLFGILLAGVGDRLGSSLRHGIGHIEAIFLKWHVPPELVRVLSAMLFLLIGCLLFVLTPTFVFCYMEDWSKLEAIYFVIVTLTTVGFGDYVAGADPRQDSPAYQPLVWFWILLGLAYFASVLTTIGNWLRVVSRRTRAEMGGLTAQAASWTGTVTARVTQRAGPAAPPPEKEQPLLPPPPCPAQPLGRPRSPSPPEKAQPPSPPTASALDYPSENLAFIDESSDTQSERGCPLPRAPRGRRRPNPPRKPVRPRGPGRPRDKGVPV

[17] = target: T3, Potassium channel subfamily K member 10 (Homo sapiens) (UniProt P57789); experiment: Agonist activity at TREK-2 (unknown origin) expressed in HEK293 cells assessed as increase in K+ current at 20 uM measured at +60 mV by whole-cell patch clamp method relative to control; format: cell-based
T3 sequence (whole entry): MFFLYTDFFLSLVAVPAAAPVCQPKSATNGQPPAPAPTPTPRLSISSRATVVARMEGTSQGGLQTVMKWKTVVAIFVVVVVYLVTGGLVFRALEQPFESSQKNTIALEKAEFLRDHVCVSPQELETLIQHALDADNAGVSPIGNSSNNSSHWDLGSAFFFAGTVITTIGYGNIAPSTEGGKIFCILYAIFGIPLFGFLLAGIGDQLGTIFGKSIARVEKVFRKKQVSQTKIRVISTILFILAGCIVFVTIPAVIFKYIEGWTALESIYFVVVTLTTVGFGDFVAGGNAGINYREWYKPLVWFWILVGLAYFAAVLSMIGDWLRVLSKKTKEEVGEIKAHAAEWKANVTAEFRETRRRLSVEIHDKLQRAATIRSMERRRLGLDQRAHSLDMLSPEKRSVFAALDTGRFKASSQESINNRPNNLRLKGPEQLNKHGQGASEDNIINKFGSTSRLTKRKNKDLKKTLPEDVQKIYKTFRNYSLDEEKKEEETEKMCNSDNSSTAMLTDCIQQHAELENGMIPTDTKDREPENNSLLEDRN

| Compound | Activity (Mus musculus [1]) [%] | Activity (Mus musculus [2]) [%] | Activity (Mus musculus [3]) [%] | Activity (Mus musculus [4]) [%] | Activity (Mus musculus [5]) [%] | Activity (Mus musculus [6]) [%] | Activity (Mus musculus [7]) [%] | Activity (Mus musculus [8]) [%] | Activity (Mus musculus [9]) [%] | fold change (FC) [10] | inhibition in vivo at 10 mg/kg (Mus musculus [11]) [%] | half-life [12] [min] | Activity (Mus musculus [13]) [%] | Drug metabolism (Liver) | fold change (FC) [14] | fold change (FC) [15] | fold change (FC) [16] | fold change (FC) [17] |
| --- | --- | --- | --- | --- | --- | --- | --- | --- | --- | --- | --- | --- | --- | --- | --- | --- | --- | --- |
| CN1CC[C@]23c4c5ccc(O)c4O[C@H]2[C@@H](O)C=C[C@H]3[C@H]1C5 [MORPHINE] | 159.7 | 98.6 | 94.6 | 86.7 | 124.5 | 12.6 | 24.3 | 185 |  |  |  |  |  |  |  |  |  |  |
| N#C/C(=C\c1cc2ccccc2[nH]1)C(=O)OC1CCCCC1 |  |  |  |  |  |  |  |  | 52.6 | 1.98 | 83.6 | 25 to 45 | 65.7 |  |  |  |  |  |
| CCOC(=O)/C(C#N)=C/c1cc2ccccc2[nH]1 |  |  |  |  |  |  |  |  | 32.7 |  | 88.4 | < 4 | 33.3 | Metabolite_Detected | 4.71 |  |  |  |
| N#C/C(=C\c1ccoc1)C(=O)Nc1ccccc1 |  | 24.8 | 35.1 | 29.2 | 22.1 | 0 | 0 |  | 148.6 |  | 48 |  | 107.7 |  | 4.64 | 0.5 | 1 | 3 |
